Where a SMILES comes first, the peptide text is derived from it. Bridges are numbered along the chain shown (N, C = ends). Where no end group is shown, it is not given here. [ ]: non-standard residue; d: D form. S5 = C=CCCC[C@](C)(N)C(=O)O
Key:
[1] = target: T1, VDR-mediated transcription in MCF-7 cells expressing the VDR (Homo sapiens, UniProt P11473); assay: Dual-luciferase reporter gene assay of VDR-mediated transcription; type: cell-based; conditions: 3 μM peptide, 30 nM calcitriol defined as 100%, 16 h incubation
T1 sequence (P11473 1-427): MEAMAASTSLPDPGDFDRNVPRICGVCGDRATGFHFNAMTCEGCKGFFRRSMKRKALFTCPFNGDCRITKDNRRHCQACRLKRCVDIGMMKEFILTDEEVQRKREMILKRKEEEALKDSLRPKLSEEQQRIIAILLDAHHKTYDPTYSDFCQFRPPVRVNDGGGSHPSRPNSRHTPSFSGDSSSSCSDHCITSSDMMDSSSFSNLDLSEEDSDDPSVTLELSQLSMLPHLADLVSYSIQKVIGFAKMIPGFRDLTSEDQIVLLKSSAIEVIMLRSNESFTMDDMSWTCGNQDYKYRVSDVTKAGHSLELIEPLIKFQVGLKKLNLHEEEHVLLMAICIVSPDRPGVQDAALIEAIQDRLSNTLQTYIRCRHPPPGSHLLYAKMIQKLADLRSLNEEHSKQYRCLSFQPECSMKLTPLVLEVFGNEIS
Method in brief: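 MCF-7 cells (RPMI-1640, 10% heat-inactivated FBS, 1% penicillin/streptomycin) seeded at 4×10^4 cells/well and cultured 24 h. Cells were co-transfected by lipofection with a VDRE-firefly luciferase reporter and SV40-Renilla luciferase control. After 8 h, test compound was added with 1α,25(OH)₂D₃ (30 nM) for 16 h. Dual-luciferase activity was read in lysates, with 30 nM calcitriol activation set as 100%.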

[2] = system: MCF-7 cells; assay: Confocal microscope observation of intracellular localization; type: cell-based; conditions: peptide 1 μM with LysoTracker 70 nM for 2 h, Figure S8
Method in brief: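 MCF-7 cells grown in RPMI-1640 with 10% heat-inactivated FBS and 1% penicillin/streptomycin, then plated on glass-bottom dishes. They were co-incubated 2 h with peptide and LysoTracker, then stained with Hoechst33342 for 5 min and washed with PBS before confocal imaging.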

[3] = system: HL-60 cells; assay: NBT reduction assay of VDR-mediated cell differentiation; type: cell-based; conditions: 1 μM peptide with 30 nM VD3, 48 h, NBT-positive cells counted
Method in brief: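 HL-60 cells in RPMI-1640 with 10% heat-inactivated FBS were treated 48 h with VD₃ (30 nM) with or without peptide. Cells were then stained with 1 mg/mL NBT plus 320 nM PMA for 30 min at 37 °C. NBT-positive cells were counted microscopically among more than 200 cells and expressed as a percentage. Data are means ± SD of three independent experiments.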

[4] = target: ligand binding domain of rat VDR with a deleted loop region (Ser165–Pro211) (rat) (UniProt P13053); assay: fluorescence polarisation
Chain of ligand binding domain of rat VDR with a deleted loop region (Ser165–Pro211) (rat) (P13053 212-423, stated change not applied): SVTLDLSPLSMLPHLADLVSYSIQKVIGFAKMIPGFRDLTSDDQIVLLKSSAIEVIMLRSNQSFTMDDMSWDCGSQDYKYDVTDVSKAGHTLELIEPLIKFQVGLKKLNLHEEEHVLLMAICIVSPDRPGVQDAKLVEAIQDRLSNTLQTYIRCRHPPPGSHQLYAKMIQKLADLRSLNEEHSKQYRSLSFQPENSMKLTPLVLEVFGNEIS

| Compound | % Inhibition at 3 μM of VDR-mediated transcriptional activity [1] | intracellular localization (confocal microscopy) [2] | inhibition of HL-60 cell differentiation at 1 μM [3] | relative value of IC50 (to SRC2-3) [4] |
| --- | --- | --- | --- | --- |
| CC(C)C[C@H](NC(=O)[C@H](CC(C)C)NC(=O)[C@]1(C)CCCC=CCCC[C@](C)(NC(=O)[C@H](CC(N)=O)NC(=O)[C@H](CCC(=O)O)NC(=O)[C@@H](N)CCCCN)C(=O)N[C@@H](CC(C)C)C(=O)N[C@@H](CC(C)C)C(=O)N[C@@H](CCCNC(=N)N)C(=O)N1)C(=O)N[C@@H](CC(=O)O)C(=O)N[C@@H](CCCCN)C(=O)N[C@@H](CC(=O)O)C(=O)NCC(=O)NCC(=O)NCC(=O)N[C@@H](CCCNC(=N)N)C(=O)N[C@@H](CCCNC(=N)N)C(=O)N[C@@H](CCCNC(=N)N)C(=O)N[C@@H](CCCNC(=N)N)C(=O)N[C@@H](CCCNC(=N)N)C(=O)N[C@@H](CCCNC(=N)N)C(=O)N[C@@H](CCCNC(=N)N)C(=O)N[C@@H](CCCNC(=N)N)C(=O)N[C@@H](CCCNC(=N)N)C(N)=O [Peptide 23] (H-KEN[S5]LLR[S5]LLDKDGGGRRRRRRRRR-NH2; staple 4-8) | 44.3% | localized in the endosome |  |  |
| CC(C)C[C@H](NC(=O)[C@H](C)NC(=O)[C@H](CC(N)=O)NC(=O)[C@H](CCC(=O)O)NC(=O)[C@@H](N)CCCCN)C(=O)N[C@@H](CC(C)C)C(=O)N[C@@H](CCCNC(=N)N)C(=O)N[C@@]1(C)CCCC=CCCC[C@@](C)(C(=O)N[C@@H](CC(=O)O)C(=O)NCC(=O)NCC(=O)NCC(=O)N[C@@H](CCCNC(=N)N)C(=O)N[C@@H](CCCNC(=N)N)C(=O)N[C@@H](CCCNC(=N)N)C(=O)N[C@@H](CCCNC(=N)N)C(=O)N[C@@H](CCCNC(=N)N)C(=O)N[C@@H](CCCNC(=N)N)C(=O)N[C@@H](CCCNC(=N)N)C(=O)N[C@@H](CCCNC(=N)N)C(=O)N[C@@H](CCCNC(=N)N)C(N)=O)NC(=O)[C@H](CC(=O)O)NC(=O)[C@H](CC(C)C)NC(=O)[C@H](CC(C)C)NC1=O [Peptide 24] |  | broadly localized over the entire cell | did not inhibit cell differentiation |  |
| KENALLRYLLDKDGGGRRRRRRRRR-NH2 [Peptide 21] |  |  | did not inhibit cell differentiation |  |
| SRC2-3 peptide |  |  |  | 1 |

Source: article PMC9774327 (ACS Omega, 2022)
